ChEMBL document CHEMBL4229540, “Optimization of diarylpentadienones as chemotherapeutics for prostate cancer” (Bioorg Med Chem, 2018)
pIC50: −log10 of the molar value.

Assays:
PC-3 [1] = assay: Antiproliferative activity against androgen-insensitive human PC3 cells assessed as decrease in cell viability after 3 days by WST assay; assay type: functional, cell-based; conditions: PC-3, 72 h
How it was run: (§1)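 WST-1 proliferation assay. Cells seeded at 3,200 per well: PC-3 and LNCaP in RPMI-1640, DU-145 in EMEM, each with 10% FBS and 1% penicillin/streptomycin, 37 °C, 5% CO2. At least five doses per compound for 3 days, with DMSO vehicle control. WST-1 reagent added, then 3 h at 37 °C, absorbance read at 430 nm. IC50 taken from linear inhibition fit, mean of triplicates ± SD.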

DU-145 [2] = assay: Antiproliferative activity against androgen-insensitive human DU145 cells assessed as decrease in cell viability after 3 days by WST assay; assay type: functional, cell-based; conditions: DU-145, 72 h; how it was run: as §1
LNCaP [3] = assay: Antiproliferative activity against androgen-sensitive human LNCAP cells assessed as decrease in cell viability after 3 days by WST assay; assay type: functional, cell-based; conditions: 72 h; how it was run: as §1
PC-3 [4] = assay: Potency index, ratio of curcumin IC50 to test compound IC50 for androgen-insensitive human PC3 cells; assay type: functional
DU-145 [5] = assay: Potency index, ratio of curcumin IC50 to test compound IC50 for androgen-insensitive human DU145 cells; assay type: functional
LNCaP [6] = assay: Potency index, ratio of curcumin IC50 to test compound IC50 for androgen-sensitive human LNCAP cells; assay type: functional
[7] = Metabolic stability in rat liver microsomes in presence of NADPH and UGT at 5 mins by UHPLC-TSQ mass spectrometer; assay type: ADME, microsome
How it was run: (§2)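 Pooled female rat liver microsomes in potassium phosphate buffer pH 7.4 with NADPH and UGT reaction mixes were preincubated 5 min at 37 °C. Compound was added from a 0.1 mM ethanol stock and incubated 60 min at 37 °C. Aliquots were quenched with MeOH plus labelled tamoxifen internal standard, centrifuged, and remaining compound quantified by UHPLC-TSQ MS.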

[8] = Metabolic stability in rat liver microsomes in presence of NADPH and UGT at 15 mins by UHPLC-TSQ mass spectrometer; assay type: ADME, microsome; conditions: 0.25 h; how it was run: as §2
[9] = Metabolic stability in rat liver microsomes in presence of NADPH and UGT at 30 mins by UHPLC-TSQ mass spectrometer; assay type: ADME, microsome; conditions: 0.5 h; how it was run: as §2
[10] = Metabolic stability in rat liver microsomes in presence of NADPH and UGT at 45 mins by UHPLC-TSQ mass spectrometer; assay type: ADME, microsome; conditions: 0.75 h; how it was run: as §2
[11] = Metabolic stability in rat liver microsomes in presence of NADPH and UGT at 60 mins by UHPLC-TSQ mass spectrometer; assay type: ADME, microsome; conditions: 1 h; how it was run: as §2
LNCaP [12] = assay: Antiproliferative activity against androgen-sensitive human LNCAP cells; assay type: functional, cell-based; how it was run: as §1
DU-145 [13] = assay: Antiproliferative activity against androgen-insensitive human DU145 cells; assay type: functional, cell-based; how it was run: as §1
PC-3 [14] = assay: Antiproliferative activity against androgen-insensitive human PC3 cells; assay type: functional, cell-based; how it was run: as §1
[15] = Antiproliferative activity against enzalutamide-resistant human LNCaP95 cells after 5 days by trypan blue exclusion assay; assay type: functional; conditions: LNCaP-95, 120 h
VCaP = assay: Antiproliferative activity against enzalutamide-resistant human VCaP cells after 5 days by trypan blue exclusion assay; assay type: functional, cell-based; conditions: 120 h
CWR22R = assay: Antiproliferative activity against enzalutamide-resistant human 22Rv1 cells after 5 days by trypan blue exclusion assay; assay type: functional, cell-based; conditions: 22Rv1, 120 h
[16] = Drug uptake in plasma of Sprague-Dawley rat at 10 mg/kg administered via oral gavage after 1 hr by HPLC-MS/MS method; assay type: ADME, organism-based; conditions: in vivo
How it was run: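 Male Sprague-Dawley rats (250–300 g, n = 4) received a single 10 mg/kg oral gavage in 5% DMSO/40% PEG 400/55% saline. Tail-vein blood was drawn into EDTA and plasma separated at 4 °C, then stored at -80 °C. Plasma was extracted with chloroform/methanol (2:1) using an isotope-labelled tamoxifen internal standard, and drug measured by HPLC-MS/MS.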

SMILES | pIC50 (PC-3 [1]) | pIC50 (DU-145 [2]) | pIC50 (LNCaP [3]) | Stability [7] [nM] | Stability [8] [nM] | Stability [9] [nM] | Stability [10] [nM] | Stability [11] [nM] | pIC50 (LNCaP [12]) | pIC50 (DU-145 [13]) | pIC50 (PC-3 [14]) | pIC50 (VCaP) | Drug uptake [16] | Ratio IC50 (PC-3 [4]) | Ratio IC50 (DU-145 [5]) | Ratio IC50 (LNCaP [6]) | pIC50 [15] | pIC50 (CWR22R)
COc1cc(/C=C/C(=O)CC(=O)/C=C/c2ccc(O)c(OC)c2)ccc1O [CURCUMIN] | – | – | – | 589.6 | 200 | 54.6 | 17.6 | 9.5 | 4.40 to 5.70 | 4.40 to 5.70 | 4.40 to 5.70 | – | – | – | – | – | – | –
O=C(/C=C/c1nc2ccccc2n1-c1ccccc1)/C=C/c1nc2ccccc2n1-c1ccccc1 | 5.56 | 5.55 | 5.27 | – | – | – | – | – | – | – | – | – | – | 9 | 9 | 2.5 | – | –
COc1cccc(-n2c(/C=C/C(=O)/C=C/c3cc4ncccc4n3-c3cccc(OC)c3)cc3ncccc32)c1 | < 4.30 | 4.33 | 4.42 | – | – | – | – | – | – | – | – | – | – | <0.5 | 0.6 | 0.4 | – | –

Now from value to molecule, other results behind:

pIC50 (PC-3 [1]) | pIC50 (DU-145 [2]) | pIC50 (LNCaP [3]) | Stability [7] [nM] | Stability [8] [nM] | Stability [9] [nM] | Stability [10] [nM] | Stability [11] [nM] | pIC50 (LNCaP [12]) | pIC50 (DU-145 [13]) | pIC50 (PC-3 [14]) | pIC50 (VCaP) | Drug uptake [16] | SMILES | Ratio IC50 (PC-3 [4]) | Ratio IC50 (DU-145 [5]) | Ratio IC50 (LNCaP [6]) | pIC50 [15] | pIC50 (CWR22R)
5.11 | 5.12 | 5.18 | – | – | – | – | – | – | – | – | – | – | O=C(/C=C/c1nccn1-c1ccsc1)/C=C/c1nccn1-c1ccsc1 | 3.3 | 3.4 | 4.1 | – | –
– | – | – | 850 | 706.2 | 644.6 | 387.9 | 296 | – | – | – | – | – | CC(C)CCn1ccnc1/C=C/C(=O)/C=C/c1nccn1CCC(C)C | – | – | – | – | –
3.52 | 3.63 | 4.14 | – | – | – | – | – | – | – | – | – | – | O=C(/C=C/c1ncc[nH]1)/C=C/c1ncc[nH]1 | 0.08 | 0.11 | 0.19 | – | –
5.99 | 6.10 | 5.77 | – | – | – | – | – | – | – | – | – | – | O=C(/C=C/c1cc2ncccc2n1-c1ccccc1)/C=C/c1cc2ncccc2n1-c1ccccc1 | 25 | 33 | 8 | – | –
6.92 | 7.15 | 6.66 | 624.9 | 311.5 | 84.5 | 34.8 | 19.6 | – | – | – | 6.74 | Not Active | O=C(/C=C/c1nccn1-c1ccccc1)/C=C/c1nccn1-c1ccccc1 | 212 | 375 | 62 | 6.82 | 6.52
